Assay results reported in ChEMBL document CHEMBL5303300, “EUbOPEN Chemogenomics Library - Multiplex” (2023).
Values joined by “and” are separate entries in the source; they are usually repeats but may differ in a detail not shown here. Equal entries are not always repeated.

Test system: Fibroblast
Assay: Multiplex assay against human fibroblast
Assay type: toxicity, cell-based
Details: number of replicates 2
Outline: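 Hoechst33342, BioTracker Green Microtubule Cytoskeleton Dye, MitoTracker Red and Annexin V Alexa Fluor 680 were added to live cells at seeding, and imaging on a CQ1 microscope at 37°C and 5% CO2 followed compound addition. Gating by CellPathfinder machine learning separated cells into Hoechst high-intensity objects or normal cells, then normal cells into healthy, pyknosed or fragmented nuclei, then pyknosed cells into mitotic or apoptotic. Per cents of healthy-nucleus cells are reported for the tubulin, mitochondrial-mass and membrane-permeability phenotypes.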

[1] = 12 h, 1 µM, compound concentration 1 uM
[2] = 12 h, 10 µM, compound concentration 10 uM
[3] = 24 h, 1 µM, compound concentration 1 uM
[4] = 24 h, 10 µM, compound concentration 10 uM
[5] = 48 h, 1 µM, compound concentration 1 uM
[6] = 48 h, 10 µM, compound concentration 10 uM

SMILES: C=CC(=O)Nc1ccc2[nH]c(=O)n(C3CCN(Cc4ccc(-c5ccc6c(c5)NC(=O)CO6)cc4)CC3)c2c1 [RL2578]
- Population Apoptotic (%) [1]: 34% and 40%
- Population Fragmented Nuclei (%) [1]: 12% and 8%
- Population Healthy Nuclei (%) [1]: 72% and 66%
- Population Hoechst High Intensity Objects (%) [1]: 0%
- Population Membrane Permeable-Phenotype (%) [1]: 4%
- Population Mitochondria Different-Phenotype (%) [1]: 3%
- Population Mitotic Cells (%) [1]: 65% and 60%
- Population Normal (%) [1]: 100%
- Population Pyknosed Nuclei (%) [1]: 15% and 25%
- Population Tubulin-Different-Phenotype (%) [1]: 13% and 15%
- Total Cell Count [1]: 173 and 180
- Population Apoptotic (%) [2]: 46% and 29%
- Population Fragmented Nuclei (%) [2]: 26% and 23%
- Population Healthy Nuclei (%) [2]: 65% and 67%
- Population Hoechst High Intensity Objects (%) [2]: 0%
- Population Membrane Permeable-Phenotype (%) [2]: 5% and 4%
- Population Mitochondria Different-Phenotype (%) [2]: 0% and 4%
- Population Mitotic Cells (%) [2]: 53% and 70%
- Population Normal (%) [2]: 99% and 100%
- Population Pyknosed Nuclei (%) [2]: 8%
- Population Tubulin-Different-Phenotype (%) [2]: 45% and 35%
- Total Cell Count [2]: 324 and 315
- Population Apoptotic (%) [3]: 48% and 55%
- Population Fragmented Nuclei (%) [3]: 6% and 14%
- Population Healthy Nuclei (%) [3]: 73% and 65%
- Population Hoechst High Intensity Objects (%) [3]: 0%
- Population Membrane Permeable-Phenotype (%) [3]: 3%
- Population Mitochondria Different-Phenotype (%) [3]: 4% and 0%
- Population Mitotic Cells (%) [3]: 51% and 44%
- Population Normal (%) [3]: 100%
- Population Pyknosed Nuclei (%) [3]: 19% and 20%
- Population Tubulin-Different-Phenotype (%) [3]: 18% and 19%
- Total Cell Count [3]: 169 and 214
- Population Apoptotic (%) [4]: 63% and 50%
- Population Fragmented Nuclei (%) [4]: 29% and 26%
- Population Healthy Nuclei (%) [4]: 65% and 69%
- Population Hoechst High Intensity Objects (%) [4]: 0%
- Population Membrane Permeable-Phenotype (%) [4]: 2%
- Population Mitochondria Different-Phenotype (%) [4]: 5% and 4%
- Population Mitotic Cells (%) [4]: 36% and 50%
- Population Normal (%) [4]: 99%
- Population Pyknosed Nuclei (%) [4]: 5% and 3%
- Population Tubulin-Different-Phenotype (%) [4]: 36% and 24%
- Total Cell Count [4]: 377 and 407
- Population Apoptotic (%) [5]: 86% and 67%
- Population Fragmented Nuclei (%) [5]: 14% and 17%
- Population Healthy Nuclei (%) [5]: 71% and 65%
- Population Hoechst High Intensity Objects (%) [5]: 0%
- Population Membrane Permeable-Phenotype (%) [5]: 5% and 6%
- Population Mitochondria Different-Phenotype (%) [5]: 0%
- Population Mitotic Cells (%) [5]: 13% and 32%
- Population Normal (%) [5]: 100% and 99%
- Population Pyknosed Nuclei (%) [5]: 14% and 17%
- Population Tubulin-Different-Phenotype (%) [5]: 14% and 8%
- Total Cell Count [5]: 160 and 217
- Population Apoptotic (%) [6]: 78% and 76%
- Population Fragmented Nuclei (%) [6]: 29%
- Population Healthy Nuclei (%) [6]: 66% and 67%
- Population Hoechst High Intensity Objects (%) [6]: 0%
- Population Membrane Permeable-Phenotype (%) [6]: 0% and 2%
- Population Mitochondria Different-Phenotype (%) [6]: 2% and 1%
- Population Mitotic Cells (%) [6]: 21% and 23%
- Population Normal (%) [6]: 100% and 99%
- Population Pyknosed Nuclei (%) [6]: 4% and 2%
- Population Tubulin-Different-Phenotype (%) [6]: 18% and 13%
- Total Cell Count [6]: 424 and 452

SMILES: CNC(=O)c1c(F)cccc1Nc1nc(Nc2cc3c(cc2OC)CCN3C(=O)CN(C)C)nc2[nH]ccc12
- Population Apoptotic (%) [1]: 26% and 33%
- Population Fragmented Nuclei (%) [1]: 9% and 14%
- Population Healthy Nuclei (%) [1]: 66% and 70%
- Population Hoechst High Intensity Objects (%) [1]: 0%
- Population Membrane Permeable-Phenotype (%) [1]: 6% and 2%
- Population Mitochondria Different-Phenotype (%) [1]: 0% and 3%
- Population Mitotic Cells (%) [1]: 73% and 66%
- Population Normal (%) [1]: 100% and 99%
- Population Pyknosed Nuclei (%) [1]: 24% and 14%
- Population Tubulin-Different-Phenotype (%) [1]: 7% and 20%
- Total Cell Count [1]: 166 and 190
- Population Apoptotic (%) [2]: 61% and 48%
- Population Fragmented Nuclei (%) [2]: 11% and 13%
- Population Healthy Nuclei (%) [2]: 16% and 26%
- Population Hoechst High Intensity Objects (%) [2]: 0%
- Population Membrane Permeable-Phenotype (%) [2]: 34% and 21%
- Population Mitochondria Different-Phenotype (%) [2]: 3%
- Population Mitotic Cells (%) [2]: 38% and 51%
- Population Normal (%) [2]: 100%
- Population Pyknosed Nuclei (%) [2]: 72% and 59%
- Population Tubulin-Different-Phenotype (%) [2]: 80% and 51%
- Total Cell Count [2]: 162 and 196
- Population Apoptotic (%) [3]: 27% and 47%
- Population Fragmented Nuclei (%) [3]: 11% and 9%
- Population Healthy Nuclei (%) [3]: 67% and 80%
- Population Hoechst High Intensity Objects (%) [3]: 0%
- Population Membrane Permeable-Phenotype (%) [3]: 2% and 1%
- Population Mitochondria Different-Phenotype (%) [3]: 0% and 4%
- Population Mitotic Cells (%) [3]: 72% and 52%
- Population Normal (%) [3]: 100% and 99%
- Population Pyknosed Nuclei (%) [3]: 20% and 10%
- Total Cell Count [3]: 159 and 167
- Population Apoptotic (%) [4]: 70% and 79%
- Population Fragmented Nuclei (%) [4]: 16% and 11%
- Population Healthy Nuclei (%) [4]: 18% and 17%
- Population Hoechst High Intensity Objects (%) [4]: 1% and 0%
- Population Membrane Permeable-Phenotype (%) [4]: 72% and 73%
- Population Mitochondria Different-Phenotype (%) [4]: 6% and 7%
- Population Mitotic Cells (%) [4]: 29% and 20%
- Population Normal (%) [4]: 98% and 99%
- Population Pyknosed Nuclei (%) [4]: 64% and 71%
- Population Tubulin-Different-Phenotype (%) [4]: 75% and 65%
- Total Cell Count [4]: 159 and 152
- Population Apoptotic (%) [5]: 58% and 81%
- Population Fragmented Nuclei (%) [5]: 13% and 15%
- Population Healthy Nuclei (%) [5]: 73% and 76%
- Population Hoechst High Intensity Objects (%) [5]: 0%
- Population Membrane Permeable-Phenotype (%) [5]: 2% and 1%
- Population Mitochondria Different-Phenotype (%) [5]: 0%
- Population Mitotic Cells (%) [5]: 41% and 18%
- Population Normal (%) [5]: 100%
- Population Pyknosed Nuclei (%) [5]: 13% and 8%
- Population Tubulin-Different-Phenotype (%) [5]: 3% and 5%
- Total Cell Count [5]: 178 and 200
- Population Apoptotic (%) [6]: 90% and 93%
- Population Fragmented Nuclei (%) [6]: 37% and 31%
- Population Healthy Nuclei (%) [6]: 20% and 24%
- Population Hoechst High Intensity Objects (%) [6]: 0%
- Population Membrane Permeable-Phenotype (%) [6]: 75% and 48%
- Population Mitochondria Different-Phenotype (%) [6]: 3% and 0%
- Population Mitotic Cells (%) [6]: 9% and 6%
- Population Normal (%) [6]: 100% and 99%
- Population Pyknosed Nuclei (%) [6]: 41% and 43%
- Population Tubulin-Different-Phenotype (%) [6]: 62% and 57%
- Total Cell Count [6]: 158 and 145
